# According to ChEMBL document CHEMBL4715822, “Structure-based lead optimization to improve antiviral potency and ADMET properties of phenyl-1H-pyrrole-carboxamide entry inhibitors targeted to HIV-1 gp120” (Eur J Med Chem, 2018):
# pIC50: −log10 of the molar value.
# Assays:
# [1] = tested on: Human immunodeficiency virus 1; assay: Antiviral activity against HIV-1 ADA infected in human MOLT-4 cells assessed as reduction in viral transmission to TZM-bl cells incubated for 48 hrs by luciferase based assay; assay type: functional, organism-based; details: Human immunodeficiency virus 1, ADA, MOLT-4, 48 h
# [2] = tested on: Human immunodeficiency virus 1; assay: Antiviral activity against pseudovirus HIV-1 HXB-2 harboring Env M475I mutant infected in human U87.CD4.CXCR4 cells assessed as reduction in viral infection pretreated for 30 mins before viral infection and measured after 3 days by luciferase based assay; assay type: functional, cell-based, M:B_HXB2R
# Outline: (§1)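 Pseudoviruses made in HEK293T by co-transfecting an Env-deleted backbone (pSG3Δenv or pNL4-3.Luc.R-.E-) with an HXB-2 Env plasmid carrying single or double substitutions; Env sequences confirmed by sequencing. Virus pretreated 30 min with graded compound, added to U87-CD4-CXCR4 cells (1 × 10⁴/well, plated overnight), incubated 3 days. Cells lysed, luciferase measured, IC50 calculated.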
# [3] = tested on: Human immunodeficiency virus 1; assay: Antiviral activity against clinical isolate HIV-1 92US073 infected in human PBMC cells assessed as reduction in viral transmission to TZM-bl cells pretreated for 1 hr before viral transmission and further incubated for 48 hrs by luciferase based assay; assay type: functional, cell-based; details: Human immunodeficiency virus 1, 92US073, PBMC
# Outline: (§2)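 PBMC from healthy HIV-negative donors infected with replication-competent virus in the presence of 30 μg/ml DEAE-dextran. On day 4 post-infection, cells washed free of virus and counted. 2 × 10⁴ infected PBMC/well pretreated with escalating compound for 1 h at 37 °C, then co-cultured 48 h with TZM-bl targets (10⁴/well, plated 24 h before). TZM-bl lysed, luciferase read, IC50 calculated.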
# [4] = tested on: Human immunodeficiency virus 1; assay: Antiviral activity against clinical isolate HIV-1 93RW034 infected in human PBMC cells assessed as reduction in viral transmission to TZM-bl cells pretreated for 1 hr before viral transmission and further incubated for 48 hrs by luciferase based assay; assay type: functional, organism-based; details: Human immunodeficiency virus 1, 93RW034, PBMC
# [5] = Solubility in 5% DMSO at pH 7.4 at 500 uM incubated for 90 mins in shaker by spectrophotometry; assay type: physicochemical
# Outline: (§3)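 DMSO stock diluted to 500 μM in universal aqueous buffer pH 7.4 with 2 or 5% DMSO final; quadruplicate, 90 min shaking at room temperature in filter plate, vacuum filtered; filtrate in 20% acetonitrile read by UV absorbance at six wavelengths. Filtrate/standard ratio binned as ~500, 100–500 or <100 μM.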
# [6] = tested on: Human immunodeficiency virus 1; assay: Antiviral activity against clinical isolate HIV-1 92US657 infected in human PBMC cells assessed as reduction in viral transmission to TZM-bl cells pretreated for 1 hr before viral transmission and further incubated for 48 hrs by luciferase based assay; assay type: functional, cell-based; details: Human immunodeficiency virus 1, 92US657, PBMC; outline: as §2
# [7] = tested on: Human immunodeficiency virus 1; assay: Antiviral activity against pseudovirus HIV-1 HXB-2 harboring Env S375H mutant infected in human U87.CD4.CXCR4 cells assessed as reduction in viral infection pretreated for 30 mins before viral infection and measured after 3 days by luciferase based assay; assay type: functional, cell-based, M:B_HXB2R; outline: as §1
# [8] = tested on: Human immunodeficiency virus 1; assay: Antiviral activity against clinical isolate HIV-1 CMU02 infected in human PBMC cells assessed as reduction in viral transmission to TZM-bl cells pretreated for 1 hr before viral transmission and further incubated for 48 hrs by luciferase based assay; assay type: functional, cell-based; details: Human immunodeficiency virus 1, CMU02, PBMC
# [9] = tested on: Human immunodeficiency virus 1; assay: Antiviral activity against Laboratory adapted HIV-1 LA1 infected in human PBMC cells assessed as reduction in viral transmission to TZM-bl cells pretreated for 1 hr before viral transmission and further incubated for 48 hrs by luciferase based assay; assay type: functional, organism-based; details: Human immunodeficiency virus 1, LA1, PBMC; outline: as §2
# [10] = Solubility in 2 % DMSO at pH 7.4 at 500 uM incubated for 90 mins in shaker by spectrophotometry; assay type: physicochemical; outline: as §3
# [11] = tested on: Human immunodeficiency virus 1; assay: Antiviral activity against clinical isolate HIV-1 RU570 infected in human PBMC cells assessed as reduction in viral transmission to TZM-bl cells pretreated for 1 hr before viral transmission and further incubated for 48 hrs by luciferase based assay; assay type: functional, cell-based; details: Human immunodeficiency virus 1, RU570, PBMC
# [12] = tested on: Human immunodeficiency virus 1; assay: Antiviral activity against pseudovirus HIV-1 HXB-2 harboring Env I424F mutant infected in human U87.CD4.CXCR4 cells assessed as reduction in viral infection pretreated for 30 mins before viral infection and measured after 3 days by luciferase based assay; assay type: functional, cell-based, M:B_HXB2R; outline: as §1
# [13] = tested on: Human immunodeficiency virus 1; assay: Antiviral activity against clinical isolate HIV-1 BCF03 infected in human PBMC cells assessed as reduction in viral transmission to TZM-bl cells pretreated for 1 hr before viral transmission and further incubated for 48 hrs by luciferase based assay; assay type: functional, cell-based; details: Human immunodeficiency virus 1, BCF03, PBMC
# [14] = tested on: Human immunodeficiency virus 1; assay: Antiviral activity against pseudovirus HIV-1 HXB-2 harboring Env M434I mutant infected in human U87.CD4.CXCR4 cells assessed as reduction in viral infection pretreated for 30 mins before viral infection and measured after 3 days by luciferase based assay; assay type: functional, cell-based, M:B_HXB2R; outline: as §1
# [15] = tested on: Human immunodeficiency virus 1; assay: Antiviral activity against clinical isolate HIV-1 BCF01 infected in human PBMC cells assessed as reduction in viral transmission to TZM-bl cells pretreated for 1 hr before viral transmission and further incubated for 48 hrs by luciferase based assay; assay type: functional, cell-based; details: Human immunodeficiency virus 1, BCF01, PBMC; outline: as §2
# [16] = tested on: Human immunodeficiency virus 1; assay: Antiviral activity against pseudovirus HIV-1 HXB-2 harboring wild type Env infected in human U87.CD4.CXCR4 cells assessed as reduction in viral infection pretreated for 30 mins before viral infection and measured after 3 days by luciferase based assay; assay type: functional, cell-based; details: Human immunodeficiency virus 1, M:B_HXB2R
# [17] = tested on: Human immunodeficiency virus 1; assay: Antiviral activity against pseudovirus HIV-1 HXB-2 harboring Env L116P mutant infected in human U87.CD4.CXCR4 cells assessed as reduction in viral infection pretreated for 30 mins before viral infection and measured after 3 days by luciferase based assay; assay type: functional, cell-based, M:B_HXB2R; outline: as §1
# [18] = tested on: Human immunodeficiency virus 1; assay: Antiviral activity against pseudovirus HIV-1 HXB-2 harboring Env M434I/I595F double mutant infected in human U87.CD4.CXCR4 cells assessed as reduction in viral infection pretreated for 30 mins before viral infection and measured after 3 days by luciferase based assay; assay type: functional, cell-based, M:B_HXB2R; outline: as §1
# [19] = tested on: Human immunodeficiency virus 1; assay: Antiviral activity against pseudovirus HIV-1 HXB-2 harboring Env F468L mutant infected in human U87.CD4.CXCR4 cells assessed as reduction in viral infection pretreated for 30 mins before viral infection and measured after 3 days by luciferase based assay; assay type: functional, cell-based, M:B_HXB2R; outline: as §1
# [20] = tested on: Human immunodeficiency virus 1; assay: Antiviral activity against pseudovirus HIV-1 HXB-2 harboring Env N425K mutant infected in human U87.CD4.CXCR4 cells assessed as reduction in viral infection pretreated for 30 mins before viral infection and measured after 3 days by luciferase based assay; assay type: functional, cell-based, M:B_HXB2R; outline: as §1
# [21] = tested on: Human immunodeficiency virus 1; assay: Antiviral activity against Laboratory adapted HIV-1 BaL infected in human PBMC cells assessed as reduction in viral transmission to TZM-bl cells pretreated for 1 hr before viral transmission and further incubated for 48 hrs by luciferase based assay; assay type: functional, cell-based; details: Human immunodeficiency virus 1, BaL; outline: as §2
# [22] = tested on: Human immunodeficiency virus 1; assay: Antiviral activity against Laboratory adapted HIV-1 89.6 infected in human PBMC cells assessed as reduction in viral transmission to TZM-bl cells pretreated for 1 hr before viral transmission and further incubated for 48 hrs by luciferase based assay; assay type: functional, cell-based; details: Human immunodeficiency virus 1, 89.6, PBMC
# [23] = tested on: Human immunodeficiency virus 1; assay: Antiviral activity against clinical isolate HIV-1 Ru132 infected in human PBMC cells assessed as reduction in viral transmission to TZM-bl cells pretreated for 1 hr before viral transmission and further incubated for 48 hrs by luciferase based assay; assay type: functional, cell-based; details: Human immunodeficiency virus 1, Ru132, PBMC; outline: as §2
smiles,measurement,setting,value
COc1cnc(-n2cnc(C)n2)c2[nH]cc(C(=O)C(=O)N3CCN(C(=O)c4ccccc4)CC3)c12,pIC50,[1],6.40
same,pIC50,[2],7.30
same,pIC50,[3],7.00
same,pIC50,[4],7.00
same,"solubility kinetic at […], 500 µM",[5],100 µM
same,pIC50,[6],7.00
same,pIC50,[7],< 6.00
same,pIC50,[8],< 5.22
same,pIC50,[9],7.00
same,"solubility kinetic at […], 500 µM",[10],< 100 µM
same,pIC50,[11],7.00
same,pIC50,[12],< 6.00
same,pIC50,[13],< 5.22
same,pIC50,[14],8.10
same,pIC50,[15],< 5.22
same,pIC50,[16],8.10
same,pIC50,[17],< 6.00
same,pIC50,[18],8.10
same,pIC50,[19],8.10
same,pIC50,[20],8.10
same,pIC50,[21],7.00
same,pIC50,[22],7.00
same,pIC50,[23],7.00
